Source: ChEMBL document CHEMBL4673248, “Discovery and Characterization of BAY 1214784, an Orally Available Spiroindoline Derivative Acting as a Potent and Selective Antagonist of the Human Gonadotropin-Releasing Hormone Receptor as Proven in a First-In-Human Study in Postmenopausal Women” (J Med Chem, 2020)

How the values were obtained:
[1] = Intrinsic clearance in Han Wistar rat hepatocytes at 1 uM measured up to 90 mins by LC/MS/MS analysis; type: ADME, cell-based, Hepatocyte; settings: Han Wistar, read-out: CLH (converted)
[2] = biological target: Cytochrome P450 3A4 (Homo sapiens, UniProt P08684); test: Inhibition of CYP3A4 in human liver microsomes using […] as substrate by LC-MS/MS analysis; type: ADME
[3] = biological target: T1, Gonadotropin-releasing hormone receptor (Rattus norvegicus, UniProt P30969); test: Antagonist activity at rat GnRH receptor expressed in CHO-K1 cells assessed as inhibition of buserelin-induced response preincubated for 20 mins followed by buserelin addition and measured after 60 mins by TR-FRET assay; type: cell-based
T1 sequence (P30969 whole entry): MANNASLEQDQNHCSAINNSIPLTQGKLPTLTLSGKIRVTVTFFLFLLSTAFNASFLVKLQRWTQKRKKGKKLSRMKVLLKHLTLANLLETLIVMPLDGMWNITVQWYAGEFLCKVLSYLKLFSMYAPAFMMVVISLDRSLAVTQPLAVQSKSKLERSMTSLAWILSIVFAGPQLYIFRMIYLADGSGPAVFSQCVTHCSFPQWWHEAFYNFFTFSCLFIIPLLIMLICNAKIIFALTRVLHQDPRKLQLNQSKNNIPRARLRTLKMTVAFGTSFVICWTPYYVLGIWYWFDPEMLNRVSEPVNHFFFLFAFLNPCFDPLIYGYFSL
Method in brief: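 Frozen rat-receptor cells: thawed, seeded overnight in serum-containing Ham's F12, Accutase-harvested, resuspended in serum-free medium with IP1-d2, 1 h at 37 °C. 1.0 × 10^4 cells/well, 20 min compound preincubation at rt, then 1× EC80 LHRH or buserelin in HEPES stimulation buffer pH 7.4 for 60 min at 37 °C. Tb-anti-IP1 lysis (1:38), HTRF read 60 min later.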

[4] = biological target: T2, Gonadotropin-releasing hormone receptor (Homo sapiens, UniProt P30968); test: Inhibition of Tag-lite green-labeled agonist binding to terbium fluorophore-labeled human N-terminal SNAP-tag GnRh receptor expressed in HEK293 cells assessed as equilibrium dissociation constant by TR-FRET assay; type: cell-based
T2 sequence (P30968 whole entry): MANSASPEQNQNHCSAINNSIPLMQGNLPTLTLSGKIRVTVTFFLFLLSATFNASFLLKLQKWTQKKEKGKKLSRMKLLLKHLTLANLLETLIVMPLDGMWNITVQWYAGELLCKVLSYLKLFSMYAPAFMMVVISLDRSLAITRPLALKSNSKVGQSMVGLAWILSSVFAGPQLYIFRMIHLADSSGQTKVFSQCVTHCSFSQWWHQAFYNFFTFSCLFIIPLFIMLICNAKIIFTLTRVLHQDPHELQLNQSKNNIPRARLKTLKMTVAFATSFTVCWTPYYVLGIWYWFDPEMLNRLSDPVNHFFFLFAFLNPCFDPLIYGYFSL

Chain of Cytochrome P450 3A4 (P08684 whole entry): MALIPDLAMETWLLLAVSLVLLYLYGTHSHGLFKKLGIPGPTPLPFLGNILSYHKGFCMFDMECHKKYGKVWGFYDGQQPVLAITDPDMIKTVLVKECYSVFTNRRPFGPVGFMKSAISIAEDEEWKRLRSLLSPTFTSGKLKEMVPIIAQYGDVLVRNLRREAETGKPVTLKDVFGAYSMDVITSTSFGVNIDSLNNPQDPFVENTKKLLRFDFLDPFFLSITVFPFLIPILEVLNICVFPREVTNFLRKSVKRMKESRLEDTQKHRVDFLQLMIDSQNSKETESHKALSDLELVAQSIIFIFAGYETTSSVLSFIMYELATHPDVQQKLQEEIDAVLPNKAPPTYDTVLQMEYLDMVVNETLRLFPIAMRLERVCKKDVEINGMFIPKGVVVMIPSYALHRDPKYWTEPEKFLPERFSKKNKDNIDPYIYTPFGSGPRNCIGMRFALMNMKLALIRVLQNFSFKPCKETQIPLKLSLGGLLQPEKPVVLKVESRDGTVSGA

- CLint scaled at 1 µM [1]: 12.5 mL/min/kg
- IC50 [2]: > 10000 nM
- IC50 [3]: 24 nM
- Kd [4]: 5.52 nM
SMILES: O=C(NCc1ncc(C(F)(F)F)cc1Cl)c1ccc2c(c1)C1(CCS(=O)(=O)CC1)[C@H](C1CC1)N2S(=O)(=O)c1ccc(F)cc1 [BAY-784]
